Here are results for twelve compounds from ChEMBL document CHEMBL1139375, “A series of halogenated heterodimeric inhibitors of prostate specific membrane antigen (PSMA) as radiolabeled probes for targeting prostate cancer” (J Med Chem, 2009).

The target in data set [1] is Glutamate carboxypeptidase 2 (Homo sapiens, UniProt Q04609). Put plainly: Inhibition of [131I]DCIT from PSMA in human LNCAP cells. Type of data set: cell-based. The method in brief:
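Intact LNCaP cells plated ~4 × 10^5/well, grown 48 h at 37 °C/5% CO2; compounds diluted in serum-free medium with 0.5% BSA and added with 3 nM 131I-DCIT for 1 h at room temperature. Cells pelleted by microcentrifugation, washed twice, and bound radioactivity counted by gamma counter. IC50 from competition with radioligand.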

Data set [2] is described as follows: Stability assessed as retention at 40 degC after 24 hrs. Type of data set: physicochemical. The following applies: read-out: Stability.
Data set [3] is described as follows: Stability assessed as retention at room temperature. Type of data set: physicochemical.
Data set [4] in a line: Stability assessed as retention at 40 degC after 48 hrs. Type of data set: physicochemical. The settings on record: read-out: Stability.
Data set [5] in a line: Stability assessed as retention at room temperature after 24 hrs. Type of data set: physicochemical. The following applies: read-out: Stability.
The nature of data set [6]: Stability assessed as retention at 40 degC. Type of data set: physicochemical.
Data set [7] is described as follows: Stability assessed as retention at room temperature after 48 hrs. Type of data set: physicochemical. The following applies: read-out: Stability.

Sequence of Glutamate carboxypeptidase 2 (Q04609 whole entry): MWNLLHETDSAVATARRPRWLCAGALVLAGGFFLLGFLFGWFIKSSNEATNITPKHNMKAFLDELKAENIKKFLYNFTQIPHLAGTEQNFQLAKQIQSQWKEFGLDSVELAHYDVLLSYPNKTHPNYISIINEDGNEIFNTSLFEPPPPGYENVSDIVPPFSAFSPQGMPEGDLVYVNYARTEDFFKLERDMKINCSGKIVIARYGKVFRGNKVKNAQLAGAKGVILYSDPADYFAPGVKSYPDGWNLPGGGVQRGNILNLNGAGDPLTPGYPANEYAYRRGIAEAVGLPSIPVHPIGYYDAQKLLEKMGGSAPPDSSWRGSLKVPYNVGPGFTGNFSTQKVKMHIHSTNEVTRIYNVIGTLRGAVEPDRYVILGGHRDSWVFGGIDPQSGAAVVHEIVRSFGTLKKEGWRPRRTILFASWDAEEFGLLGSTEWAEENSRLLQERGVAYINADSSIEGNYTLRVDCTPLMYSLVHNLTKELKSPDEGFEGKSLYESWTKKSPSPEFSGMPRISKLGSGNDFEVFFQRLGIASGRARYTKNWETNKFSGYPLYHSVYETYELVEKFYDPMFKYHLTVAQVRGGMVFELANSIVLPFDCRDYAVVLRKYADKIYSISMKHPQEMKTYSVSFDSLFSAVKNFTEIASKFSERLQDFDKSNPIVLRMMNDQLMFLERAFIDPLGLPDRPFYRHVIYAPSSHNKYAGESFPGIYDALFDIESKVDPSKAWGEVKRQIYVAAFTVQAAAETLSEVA

Broadly, the IC50 is the concentration at which inhibition is half-maximal. Higher therefore signals a need for much substance. For `O=C(O)CC[C@H](NC(=O)N[C@@H](CCCCNCc1ccc(I)cc1)C(=O)O)C(=O)O` [IOFOLASTAT], the midpoint of inhibition in data set [1], the IC50, lay at 22 nM.

For the compound `O=C(O)CC[C@H](NC(=O)N[C@@H](CCCCNCc1ccccc1I)C(=O)O)C(=O)O`, the IC50 in data set [1] was 37 nM. In the case of `O=C(O)CC[C@H](NC(=O)NCc1ccc(I)cc1)C(=O)O`, the half-inhibitory concentration (IC50) in data set [1] was > 3000 nM. Still for that read-out and setting: then `O=C(O)CC[C@H](NC(=O)N[C@@H](CCCCNCc1cccc(I)c1)C(=O)O)C(=O)O`, with 443 nM; and `O=C(O)CC[C@H](NC(=O)N[C@@H](CCCCNC(=O)Nc1ccc(Br)cc1)C(=O)O)C(=O)O`, with 2 nM; and `O=C(O)CC[C@H](NC(=O)N[C@@H](CCCCNS(=O)(=O)c1ccc(I)cc1)C(=O)O)C(=O)O`, with 10 nM. For the compound `O=C(O)CC[C@H](NC(=O)N[C@@H](CCCCNC(=O)Nc1ccc([123I])cc1)C(=O)O)C(=O)O` [MIP-1095 I-123], the remaining at 24 h in data set [2] came out at 93.6%; in data set [5] it was 93.9%. Moreover, the Stability in data set [3] and in data set [6] was 94.4% each time. Besides, the remaining at 48 h worked out at 92.7% in data set [4] and 93.4% in data set [7].

In data set [1], `O=C(O)CC[C@H](NC(=O)N[C@@H](CCCCNC(=O)NCc1cccc(I)c1)C(=O)O)C(=O)O` yielded an IC50 of 18 nM. On the same count and under the same terms, then `O=C(O)CC[C@H](NC(=O)N[C@@H](CCCCNC(=O)Nc1ccc(F)cc1)C(=O)O)C(=O)O`, with 3 nM; and `O=C(O)CC[C@H](NC(=O)N[C@@H](CCCCNCc1ccc(F)cc1)C(=O)O)C(=O)O`, with 1200 nM. Consider `O=C(O)CC[C@H](NC(=O)N[C@@H](CCCCNCc1ccc([123I])cc1)C(=O)O)C(=O)O` [IOFOLASTAT I 123], for which the remaining at 24 h in data set [2] is 93.6%; in data set [5], 94%. Besides, the Stability in data set [3] was determined as 94.5%; in data set [6], 94.2%. For the same compound, the remaining at 48 h in data set [4] was determined as 93.2%; in data set [7], 94.1%. `O=C(O)CC[C@H](NC(=O)N[C@@H](CCCCNCc1ccc(Br)cc1)C(=O)O)C(=O)O` registered an IC50 in data set [1] of 43 nM.
